# Experimental data from ChEMBL document CHEMBL1799953, “Backbone cyclic peptide inhibitors of protein kinase B (PKB/Akt)” (J Med Chem, 2011).
# Active and inactive are the calls of the source. The calls are words filed in the database; no cut-off is given here. *1 amine or outer side, *2 acyl side, *3 side chain or, on linkers, in order; H or OH if unused. Where a SMILES comes first, the peptide text is derived from it. Bridges are numbered along the chain shown (N, C = ends). [ ]: non-standard residue; d: D form. N(6-aminohexyl)Gly = O=C(CN(CCCCCCN[*:3])[*:1])[*:2]; NGly(3-aminopropyl) = O=C(CN(CCCN[*:3])[*:1])[*:2]; N(2-Aminoethyl)Gly = O=C(CN(CCN[*:3])[*:1])[*:2]; Adipoyl = O=C(CCCCC(=O)[*:2])[*:1]; Glutaryl = O=C(CCCC(=O)[*:2])[*:1]; Gly(N-(CH2)6NH2) = NCCCCCCNCC(=O)O; Gly(N-2-aminoethyl) = NCCNCC(=O)O; hLeu = CC(C)CC[C@H](N)C(=O)O; Nle = CCCC[C@H](N)C(=O)O; Nva = CCC[C@H](N)C(=O)O; Dap = NC[C@H](N)C(=O)O; CO = O=C([*:1])[*:2]; Nlys = NCCCCNCC(=O)O
# Target: T1, RAC-alpha serine/threonine-protein kinase (Homo sapiens, UniProt P31749)
# T1 sequence (P31749 whole entry): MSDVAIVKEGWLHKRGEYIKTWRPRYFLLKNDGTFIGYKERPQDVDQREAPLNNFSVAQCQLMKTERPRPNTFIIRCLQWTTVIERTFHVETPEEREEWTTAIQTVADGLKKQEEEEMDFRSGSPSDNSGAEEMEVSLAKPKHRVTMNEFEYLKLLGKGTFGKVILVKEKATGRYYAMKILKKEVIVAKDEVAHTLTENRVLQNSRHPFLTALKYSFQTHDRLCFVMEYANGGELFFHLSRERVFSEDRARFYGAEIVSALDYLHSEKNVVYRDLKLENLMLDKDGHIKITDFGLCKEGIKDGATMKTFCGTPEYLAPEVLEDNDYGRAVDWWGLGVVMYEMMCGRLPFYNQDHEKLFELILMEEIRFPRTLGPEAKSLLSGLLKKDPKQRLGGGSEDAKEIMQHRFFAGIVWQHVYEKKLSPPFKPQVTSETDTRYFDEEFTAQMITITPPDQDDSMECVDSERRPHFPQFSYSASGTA
# Experiment: Inhibition of Akt using RPRTSSF peptide and [gamma32]ATP at 5 uM by cell-free radioactive assay relative to control
# Method in brief: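 Cell-free 32P kinase assay: HisΔPHPKBEEEFlag (0.005 units, one-step Ni-NTA partial purification), 50 mM Hepes pH 7.4, 0.1 mM EGTA, 0.1% 2-mercaptoethanol, 10 mM magnesium acetate, 3 μM RPRTSSF substrate, 10 μM [γ32P]ATP (1 μCi/well). Inhibitor at 5 μM. Activity loss expressed as percent of uninhibited reaction.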
row,SMILES,inhibition
1,CCC[C@@H]1NC(=O)[C@H](CCCNC(=N)N)NC(=O)CN(C(=O)[C@@H](N)CCCNC(=N)N)CCNC(=O)NCCCCCCN(CC(N)=O)C(=O)[C@H](CCC(C)C)NC(=O)[C@H](CN)NC(=O)[C@H](Cc2ccc(O)cc2)NC1=O (H-R[N(2-Aminoethyl)Gly]R[Nva]Y[Dap][hLeu][N(6-aminohexyl)Gly]-NH2; linker 2-8 via CO),100%
2,CCC[C@@H]1NC(=O)[C@H](CCCNC(=N)N)NC(=O)CN(C(=O)[C@@H](N)CCCNC(=N)N)CCCCCCNC(=O)NCCCN(CC(N)=O)C(=O)[C@H](CCC(C)C)NC(=O)[C@H](CN)NC(=O)[C@H](Cc2ccc(O)cc2)NC1=O (H-R[N(6-aminohexyl)Gly]R[Nva]Y[Dap][hLeu][NGly(3-aminopropyl)]-NH2; linker 2-8 via CO),100%
3,CCC[C@@H]1NC(=O)[C@H](CCCNC(=N)N)NC(=O)[C@@H]2CCCN2C(=O)[C@H](CCCNC(=N)N)NC(=O)CCCC(=O)NCCCCN(CC(N)=O)C(=O)[C@H](CCC(C)C)NC(=O)[C@H](CN)NC(=O)[C@H](Cc2ccc(O)cc2)NC1=O (RPR[Nva]Y[Dap][hLeu][Nlys]-NH2; linker N-8 via Glutaryl),14%
4,CCC[C@@H]1NC(=O)[C@H](CCCNC(=N)N)NC(=O)[C@@H]2CCCN2C(=O)[C@H](CCCNC(=N)N)NC(=O)CCCCC(=O)NCCCCN(CC(N)=O)C(=O)[C@H](CCC(C)C)NC(=O)[C@H](CN)NC(=O)[C@H](Cc2ccc(O)cc2)NC1=O (RPR[Nva]Y[Dap][hLeu][Nlys]-NH2; linker N-8 via Adipoyl),18%
5,CCC[C@@H]1NC(=O)[C@H](CCCNC(=N)N)NC(=O)CN(C(=O)[C@@H](N)CCCNC(=N)N)CCCNC(=O)NCCCCCCN(CC(N)=O)C(=O)[C@H](CCC(C)C)NC(=O)[C@H](CN)NC(=O)[C@H](Cc2ccc(O)cc2)NC1=O (H-R[NGly(3-aminopropyl)]R[Nva]Y[Dap][hLeu][N(6-aminohexyl)Gly]-NH2; linker 2-8 via CO),100%
6,CCC[C@@H]1NC(=O)[C@H](CCCNC(=N)N)NC(=O)[C@@H]2CCCN2C(=O)[C@H](CCCNC(=N)N)NC(=O)CCCC(=O)NCCCCCCN(CC(N)=O)C(=O)[C@H](CCC(C)C)NC(=O)[C@H](CN)NC(=O)[C@H](Cc2ccc(O)cc2)NC1=O (RPR[Nva]Y[Dap][hLeu][N(6-aminohexyl)Gly]-NH2; linker N-8 via Glutaryl),32%

# Next, values leading:
row,inhibition,SMILES
1,98%,CCC[C@@H]1NC(=O)[C@H](CCCNC(=N)N)NC(=O)CN(C(=O)[C@@H](N)CCCNC(=N)N)CCNC(=O)NCCCN(CC(N)=O)C(=O)[C@H](CCC(C)C)NC(=O)[C@H](CN)NC(=O)[C@H](Cc2ccc(O)cc2)NC1=O (H-R[N(2-Aminoethyl)Gly]R[Nva]Y[Dap][hLeu][NGly(3-aminopropyl)]-NH2; linker 2-8 via CO)
2,100%,CCC[C@@H]1NC(=O)[C@H](CCCNC(=N)N)NC(=O)CN(C(=O)[C@@H](N)CCCNC(=N)N)CCCCNC(=O)NCCCCN(CC(N)=O)C(=O)[C@H](CCC(C)C)NC(=O)[C@H](CN)NC(=O)[C@H](Cc2ccc(O)cc2)NC1=O (H-R[Nlys]R[Nva]Y[Dap][hLeu][Nlys]-NH2; linker 2-8 via CO)
3,inactive,CCC[C@H](NC(=O)[C@H](CCCNC(=N)N)NC(=O)[C@@H](Cc1ccc(O)cc1)NC(=O)[C@@H](N)CCCNC(=N)N)C(=O)N[C@@H](Cc1ccc(O)cc1)C(=O)N[C@@H](CN)C(=O)N[C@@H](CCC(C)C)C(N)=O
4,inactive,CCC[C@H](NC(=O)[C@H](CCCNC(=N)N)NC(=O)[C@@H](Cc1ccccc1)NC(=O)[C@@H](N)CCCNC(=N)N)C(=O)N[C@@H](Cc1ccc(O)cc1)C(=O)N[C@@H](CN)C(=O)N[C@@H](CCC(C)C)C(N)=O
5,82%,CCCC[C@H](NC(=O)[C@@H](N)CCCNC(=N)N)C(=O)N[C@@H](CCCNC(=N)N)C(=O)N[C@@H](CCC)C(=O)N[C@@H](Cc1ccc(O)cc1)C(=O)N[C@@H](CN)C(=O)N[C@@H](CCC(C)C)C(N)=O (H-R[Nle]R[Nva]Y[Dap][hLeu]-NH2)
6,67%,CCC[C@H](NC(=O)[C@H](CCCNC(=N)N)NC(=O)CNCCN)C(=O)N[C@@H](Cc1ccc(O)cc1)C(=O)N[C@@H](CN)C(=O)N[C@@H](CCC(C)C)C(=O)N(CCN)CC(N)=O (H-[Gly(N-2-aminoethyl)]R[Nva]Y[Dap][hLeu][Gly(N-2-aminoethyl)]-NH2)
7,64%,CCC[C@H](NC(=O)[C@H](CCCNC(=N)N)NC(=O)CNCCCCCCN)C(=O)N[C@@H](Cc1ccc(O)cc1)C(=O)N[C@@H](CN)C(=O)N[C@@H](CCC(C)C)C(=O)N(CCN)CC(N)=O (H-[Gly(N-(CH2)6NH2)]R[Nva]Y[Dap][hLeu][Gly(N-2-aminoethyl)]-NH2)
8,60%,CCC[C@H](NC(=O)[C@H](CCCNC(=N)N)NC(=O)[C@H](Cc1ccccc1)NC(=O)[C@@H](N)CCCNC(=N)N)C(=O)N[C@@H](Cc1ccc(O)cc1)C(=O)N[C@@H](CN)C(=O)N[C@@H](CCC(C)C)C(N)=O

# Target: T1, RAC-alpha serine/threonine-protein kinase
# Experiment: Inhibition of Akt using RPRTSSF peptide and [gamma32]ATP by cell-free radioactive assay
# Method in brief: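 Same reaction: HisΔPHPKBEEEFlag (0.005 units), 50 mM Hepes pH 7.4, 0.1 mM EGTA, 0.1% 2-mercaptoethanol, 10 mM magnesium acetate, 3 μM RPRTSSF, 10 μM [γ32P]ATP. Peptide stock concentration determined by UV spectrophotometry; reference peptide run in every assay.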
row,SMILES,IC50
1,CCC[C@@H]1NC(=O)[C@H](CCCNC(=N)N)NC(=O)CN(C(=O)[C@@H](N)CCCNC(=N)N)CCNC(=O)NCCCCCCN(CC(N)=O)C(=O)[C@H](CCC(C)C)NC(=O)[C@H](CN)NC(=O)[C@H](Cc2ccc(O)cc2)NC1=O (H-R[N(2-Aminoethyl)Gly]R[Nva]Y[Dap][hLeu][N(6-aminohexyl)Gly]-NH2; linker 2-8 via CO),290 nM
2,CCC[C@@H]1NC(=O)[C@H](CCCNC(=N)N)NC(=O)CN(C(=O)[C@@H](N)CCCNC(=N)N)CCCCCCNC(=O)NCCCN(CC(N)=O)C(=O)[C@H](CCC(C)C)NC(=O)[C@H](CN)NC(=O)[C@H](Cc2ccc(O)cc2)NC1=O (H-R[N(6-aminohexyl)Gly]R[Nva]Y[Dap][hLeu][NGly(3-aminopropyl)]-NH2; linker 2-8 via CO),160 nM
3,CCC[C@@H]1NC(=O)[C@H](CCCNC(=N)N)NC(=O)CN(C(=O)[C@@H](N)CCCNC(=N)N)CCCNC(=O)NCCCCCCN(CC(N)=O)C(=O)[C@H](CCC(C)C)NC(=O)[C@H](CN)NC(=O)[C@H](Cc2ccc(O)cc2)NC1=O (H-R[NGly(3-aminopropyl)]R[Nva]Y[Dap][hLeu][N(6-aminohexyl)Gly]-NH2; linker 2-8 via CO),320 nM

# Now from value to compound:
row,IC50,SMILES
1,920 nM,CCC[C@@H]1NC(=O)[C@H](CCCNC(=N)N)NC(=O)CN(C(=O)[C@@H](N)CCCNC(=N)N)CCNC(=O)NCCCN(CC(N)=O)C(=O)[C@H](CCC(C)C)NC(=O)[C@H](CN)NC(=O)[C@H](Cc2ccc(O)cc2)NC1=O (H-R[N(2-Aminoethyl)Gly]R[Nva]Y[Dap][hLeu][NGly(3-aminopropyl)]-NH2; linker 2-8 via CO)
2,170 nM,CCC[C@@H]1NC(=O)[C@H](CCCNC(=N)N)NC(=O)CN(C(=O)[C@@H](N)CCCNC(=N)N)CCCCNC(=O)NCCCCN(CC(N)=O)C(=O)[C@H](CCC(C)C)NC(=O)[C@H](CN)NC(=O)[C@H](Cc2ccc(O)cc2)NC1=O (H-R[Nlys]R[Nva]Y[Dap][hLeu][Nlys]-NH2; linker 2-8 via CO)
